Screening data from PubChem.
B2AR ag: beta2AR agonists driving receptor internalization, primary screen, cell-based, FAP fluorogen, flow cytometry; Am2.2-beta2AR cells; 0.43% of 340,000 active; response, % (test concentration not listed); AID 504454, 2011; Beta-2 adrenergic receptor (Homo sapiens), P07550;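 active = response above a set limit, near 3 SD of response in nonfluorescent compounds, cut at about 42% in these data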
Target sequence (P07550 whole entry, looked up): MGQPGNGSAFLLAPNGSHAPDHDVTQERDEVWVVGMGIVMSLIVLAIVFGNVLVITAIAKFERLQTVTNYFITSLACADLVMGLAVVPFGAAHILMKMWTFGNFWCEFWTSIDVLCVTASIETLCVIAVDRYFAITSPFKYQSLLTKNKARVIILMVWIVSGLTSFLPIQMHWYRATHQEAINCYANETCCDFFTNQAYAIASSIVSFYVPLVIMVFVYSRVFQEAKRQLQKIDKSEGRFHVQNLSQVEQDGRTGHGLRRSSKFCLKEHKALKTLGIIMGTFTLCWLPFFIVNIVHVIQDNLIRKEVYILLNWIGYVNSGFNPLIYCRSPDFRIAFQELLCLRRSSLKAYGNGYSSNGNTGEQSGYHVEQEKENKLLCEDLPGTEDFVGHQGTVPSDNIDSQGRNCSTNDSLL
GRK2 aptamer HTS: compounds blocking aptamer binding on GRK2 – biochemical, human GRK2, bead flow cytometry, HTS, primary screen. Beta-adrenergic receptor kinase 1 (Homo sapiens), P25098. FAM-aptamer displacement from GRK2. inhibition of aptamer binding, % at 10 µM. 0.59% of 330,000 active;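 active = inhibition of aptamer binding above 40%, roughly 3 SD of noise, on plates passing a quality check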;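 also: median bead fluorescence of bound FAM aptamer so fluorescent compounds give negative values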
TAG inh: inhibitors of triacylglycerol accumulation, primary screen, cell-based, uHTS, fluorescence, H9c2 | H9c2 cells, Nile Red lipid (TAG) fluorescence; cells loaded with 200 µM oleic acid | inhibition, % at 12.5 µM | 0.66% of 230,000 active;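 active = pattern-corrected inhibition of lipid staining of at least 50% with the nuclear-stain viability signal not falling by more than 50%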;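 also: 0% = DMSO wells and 100% = triacsin C control wells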
Lipid droplet: inhibitors of hepatocyte lipid droplet formation, primary screen, imaging, high-throughput imaging, BODIPY stain; AML12 mouse hepatocytes, oleate lipid droplets; inhibition, % at 6.5 µM; 0.4% of 240,000 active; AID 1656, 2009;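 active = lipid droplet intensity inhibited by at least 50%, with more than 500 cells counted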
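Technique: fluorescence imaging, 20x objective, two fields per well / Assay system: AML12 hepatocytes (mouse) / Measure: % inhibition of lipid droplet signal / Doses: 6.5 µM single-point dosing / Incubation: overnight exposure / Reagent: 100 µM oleic acid challenge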
NTR1 agonist: agonists of human NTR1, primary screen, imaging, U2OS cells, beta-arrestin-GFP, high content. 0.17% of 330,000 active. Neurotensin receptor type 1 (Homo sapiens), P30989. activation, % at 20 µM. NTR1-U2OS beta-arrestin-GFP spot imaging, agonist mode;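 active = activation at or above 40% of the spot to cytoplasm intensity ratio, with at least 20 cells analyzed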;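 also: 0% = DMSO without peptide and 100% = 100 nM NTR1 peptide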
Arr AP2 block: inhibitors of beta-arrestin/AP2 binding, primary screen, biochemical, GPCR trafficking, flow cytometry. beta-arrestin 1 C-terminal peptide binding to AP2 beta2-adaptin appendage (human). FITC-arrestin peptide / GST-AP2 beads; AP2 beta2 appendage carries R879A mutation. inhibition, % at 10 µM. 0.31% of 340,000 active;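 active = inhibition above a set limit, near 3 SD of compounds lacking own fluorescence, cut at about 54% in these data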;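 also: plate controls were DMSO wells for no effect and 5 µM unlabelled arrestin peptide for full effect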
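Assay system: GST-AP2 R879A bound to glutathione beads, E. coli-expressed; Medium: PBS with 0.05% Tween 20 and 0.1% BSA; Also added: fluorescein-tagged arrestin peptide at 50 nM final; Timing: 12 min plus 1 h, RT; Measured by: flow cytometry, FL1 (488/535 nm); Evaluation: percent drop in bead-associated FITC signal.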
GRK2 CP1: GRK2 aptamer-displacing inhibitors, retest, confirmation, biochemical, cherry pick 1, bead flow cytometry | bead-bound GRK2, FAM-aptamer displacement | 4% of 2,000 active | shares compounds with GRK2 aptamer HTS | aptamer displacement, % at 10 µM | AID 504451, 2011;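 active = aptamer displacement above 40%, near three times the noise of non-fluorescent compounds, on plates passing quality checks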;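 also: negative values mostly reflect intrinsic compound fluorescence rather than true enhancement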
Aptamer quench SP: counter-screen for GRK2 aptamer inhibitors: fluorescent aptamer quenchers; shares compounds with GRK2 aptamer HTS; fluorescence response (% of DMSO), % at 10 µM; 2,000 tested, under 10 active; Carboxyfluorescein RNA aptamer on beads, flow cytometry quenching; stronger effect = lower value;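 active = compounds that quench the bead-bound fluorescent RNA probe, cutting fluorescence to under half of the solvent control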;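 also: counterscreen run without GRK2 so only probe quenching by compound is measured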
Active calls of the source: *; / = not tested or not shown. The list is not random: actives were taken first. Their share in the collection is about 2%.

SMILES | B2AR ag | GRK2 aptamer HTS | TAG inh | Lipid droplet | NTR1 agonist | Arr AP2 block | GRK2 CP1 | Aptamer quench SP
Cc1ccc(C)n1-c1cc([N+](=O)[O-])ccc1-n1ccnc1 | 0 | 0 | -3 | -8 | 0 | 24 | / | /
Cc1ccc(S(=O)(=O)c2nc(S(C)(=O)=O)sc2N2CCOCC2)cc1 | -5 | 5 | / | -25 | 0 | 20 | / | /
COc1ccc(N2CCN(C(=O)c3ccc(CS(=O)(=O)c4ccc(Br)cc4)o3)CC2)cc1 | -9 | 2 | / | 20 | 2 | 10 | / | /
Cc1ccc(-n2nc3c(c2NC(=O)C(C)C)CS(=O)(=O)C3)cc1 | -2 | 4 | / | -10 | -1 | -9 | / | /
O=C(COc1ccc(/C=N/NC(=O)c2ccncc2)cc1)Nc1cccc([N+](=O)[O-])c1 | 3 | 0 | / | -1 | 0 | 5 | / | /
C=CCN(c1ccccc1C(=O)O)S(=O)(=O)c1ccc(C)cc1 | 3 | 0 | -6 | 14 | 0 | -14 | / | /
Cc1ccc(NC(=O)C(=O)NN=C2CCCC2)cc1C | -5 | 2 | 3 | -6 | -2 | -15 | / | /
COc1cccc(Oc2ccc(N/C=C/C(=O)C(C)(C)C)cc2)c1 | 14 | 88* | 11 | / | 2 | 12 | -1 | 95
COCCn1nnnc1C(c1cccc(OC)c1OC)N1CCN(C(=O)c2ccco2)CC1 (configuration not stated) | -3 | 100* | / | -15 | 0 | -2 | 1 | 102
COc1ccc(NC(=O)CN(C)CC(=O)NCCc2ccc(F)cc2)cc1 | -6 | / | -1 | / | -1 | -6 | / | /
COC(=O)[C@]1(C)N[C@H](CN(C)C(=O)c2ccccc2)[C@@H]2C(=O)N(Cc3ccccc3)C(=O)[C@@H]21 | -7 | 0 | 2 | / | 1 | -3 | / | /
O=C(COC(=O)Cc1ccc(Cl)cc1)NCc1ccco1 | -7 | 59* | -1 | / | 5 | 15 | 33 | 98
COc1ccccc1N1CCN(C(=O)c2cccc(S(=O)(=O)N3c4ccccc4CC3C)c2)CC1 (configuration not stated) | 20 | / | -7 | / | / | 6 | -4 | 96
COC(=O)CNc1n[nH]c(=S)[nH]c1=O | 10 | 85* | 9 | / | 1 | 33 | -9 | 99
Cc1oc(-c2cccc(Cl)c2)nc1CS(=O)(=O)CC(=O)NC1CCCC1 | 7 | 67* | / | 0 | 1 | 10 | -2 | 96
COc1ccc(OC)c(NC(=O)CSc2nnc(-c3ccco3)n2-c2ccccc2)c1 | 0 | 0 | / | -14 | 0 | -14 | / | /
NS(=O)(=O)c1cccnc1Nc1ccc(Cl)c(Cl)c1 | 3 | 0 | -7 | 1 | 2 | 3 | / | /
O=C(c1ccco1)c1cn(CC(=O)N2CCCCCC2)c2ccccc12 | -6 | 0 | -8 | -14 | -2 | 4 | / | /
C[C@H](CO)NC(=O)c1nc[nH]c1C(=O)N[C@H](C)c1ccccc1 | / | / | -8 | / | / | / | / | /
Cc1cn(C2OC(COC(=O)c3ccccc3)C(OC(=O)c3ccccc3)C2OC(=O)c2ccccc2)c(=O)[nH]c1=O (configuration not stated) | -4 | 100* | / | 0 | 0 | 2 | -1 | 104
COc1ccc(C(=O)N2CCN(C(=O)Cc3ccccc3)CC2)cc1 | -3 | 0 | -5 | 25 | 1 | -7 | / | /
Cc1nn(Cc2c(F)c(F)c(F)c(F)c2F)c(C)c1NC(=O)c1ccc(COc2ccccc2Cl)o1 | -2 | 2 | / | / | 4 | -3 | 2 | 99
